The source of these data is ChEMBL document CHEMBL1134321, “Structure-based generation of a new class of potent Cdk4 inhibitors: new de novo design strategy and library design” (J Med Chem, 2001).

pIC50: −log10 of the molar value.

The assay is described as follows: Inhibitory activity against CDK4 using recombinant human cyclin D2-CDK4 complex expressed in sf9 cells. A digest of the protocol: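 Recombinant human cyclin D2–Cdk4, baculovirus-expressed in Sf9 cells and HPLC-purified; incubated with 50 µM ATP plus 0.5-1.5 µCi [33P]-ATP, 100 µM or 400 µM G1 peptide, in 20 mM Tris-HCl pH 7.4, 10 mM MgCl2, 4.5 mM 2-mercaptoethanol, 1 mM EGTA, 30 °C, 45 min.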
`CN(C)c1cc(NC(=O)Nc2ccccc2)c2ccccc2n1`: the pIC50 was 4.05.

For `O=C(NCc1ccccc1)Nc1cccc2ccc(O)cc12`, the pIC50 is 3.39.

For the compound `O=C(Nc1nccs1)Nc1cccc2ccc(O)cc12`, the negative-log IC50 (pIC50) is 4.64.

Consider `O=C(Nc1ccccn1)NC1CCCCC1`, for which the pIC50 was under 4.00.

Turning to `O=C(Nc1cccc2ccc(O)cc12)NC1CCCC1`, the negative logarithm of the IC50 (pIC50) was 3.82.

In the case of `CC(C)NC(=O)Nc1cccc2ccc(O)cc12`, the pIC50 is 3.66.

With `O=C(Nc1ccccn1)Nc1cccc2c1C(=O)NC2=O`, the pIC50 was 5.44.

For the compound `O=C(Nc1ccccn1)Nc1cccc2c1-c1ccccc1C2=O`, the pIC50 is 7.00.

For `O=C(Nc1ccccn1)Nc1cccc2ccc(O)cc12`, the pIC50 is 5.12.

`O=C1NC(=O)C(=Cc2ccc3c(c2)OCO3)C(=O)N1`: the pIC50 was 3.46.

Consider `O=C(Cc1ccccc1)Nc1cccc2ccc(O)cc12`, for which the pIC50 is under 3.00.

For `O=C(Nc1ccccn1)Nc1cccc2c1[C@H]1CCCN1C2=O`, the pIC50 is 7.38.

For `O=C(Nc1ccncc1)Nc1cccc2ccc(O)cc12`, the pIC50 is 3.96.

With `Cc1[nH]c2ccccc2c1/C=C1/NC(=S)NC1=O`, the pIC50 was 4.85.

For `O=C(NCc1ccccc1)Nc1ccccn1`, the pIC50 was under 4.00.

For `COc1nc(N)c(C#N)c(-c2ccc3c(c2)OCO3)c1C#N`, the pIC50 is 4.44.

As for `Nc1nc(N)nc(C2=Cc3cc(Cl)ccc3OC2)n1`, the pIC50 is 3.35.

Regarding `O=C(Nc1ccccn1)Nc1cccc2c1-c1cccn1C2=O`, the pIC50 is 7.47.

For `O=C(Nc1cc(-c2cccs2)ccn1)Nc1cccc2c1C1CCCN1C2=O` (stereo not drawn), the pIC50 is 7.96.

On to `O=C(Nc1ccccc1)Nc1ccccn1`, for which the negative-log IC50 (pIC50) is 4.00.

`O=C(Nc1ccccn1)Nc1cccc2ncccc12`: the negative logarithm of the IC50 (pIC50) is 5.62.

With `CSc1ccc(NC(=O)Nc2cccc3c(O)cccc23)cc1`, the negative-log IC50 (pIC50) is 4.40.

Turning to `O=C(Nc1ccc2c[nH]nc2c1)Nc1ccccn1`, the pIC50 was 6.17.

For `O=C(Nc1ccccc1)Nc1cccc2ccc(O)cc12`, the negative logarithm of the IC50 (pIC50) is 3.92.

`O=C(Nc1cccnc1)Nc1cccc2ccc(O)cc12`: the negative-log IC50 (pIC50) was 3.47.

As to `O=C(Nc1ccccn1)Nc1cccc2c1[C@@H]1CCCN1C2=O`, the pIC50 is 6.72.

Regarding `Cc1ccc(Cl)cc1NC(=O)Nc1cccc2ccc(O)cc12`, the pIC50 is 4.36.

As for `C=C(O)c1ccc2n1C(=O)c1cccc(NC(=O)Nc3ccccn3)c1-2`, the pIC50 was 7.77.

As to `CN(C)c1cc(NC(=O)Nc2cccc(Cl)c2)c2ccccc2n1`, the pIC50 was 4.44.

As to `O=C(Nc1ccc2ncccc2c1)Nc1ccc2ncccc2c1`, the pIC50 is 4.11.

Turning to `O=C1NC(=S)NC(=O)C1=Cc1c(O)ccc2ccccc12`, the pIC50 is 4.00.

For the compound `Nc1nc(O)c2nc(CNc3ccc(C(=O)O)cc3)cnc2n1` [PTEROIC ACID], the pIC50 is 4.80.

Regarding `Nc1nc(N)c2nc(-c3ccccc3)c(N)nc2n1` [TRIAMTERENE], the pIC50 is 3.68.

The term pIC50 denotes the negative decadic logarithm of the IC50, by convention in mol/L.
